The record followed here is PubChem BioAssay AID504417 (Johns Hopkins Ion Channel Center, 2011).

Molecules are shown by their SMILES. Activity calls are given as the source filed them.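 The calls were made as follows: active = potentiation or inhibition of the KCNQ1 potassium channel at any tested concentration, with a dose response curve obtained; inactive = no effect at any concentration, or no dose response.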

The target in the test is Potassium voltage-gated channel subfamily KQT member 1 (Homo sapiens) (UniProt P51787). Nature of the test: KCNQ1 thallium flux concentration-response – KCNQ1-expressing cells, selectivity assay for KCNQ2 activator project, dose response (AID 504417). The conditions noted are these: FluxOR thallium flux fluorescence; series mostly up to 30 µM. An outline of the steps: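 Test system: CHO cells expressing the KCNQ1 potassium channel; Also added: potassium sulfate plus thallium sulfate stimulus, 12.5 mM each in 5x stock; Timing: dye load 90 min, compound 20 min, room temperature; Technique: kinetic FluxOR thallium-flux fluorescence, 10 s baseline plus 110 s post-stimulus; Evaluation: Baseline-scaled fluorescence change, normalized to controls.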
Chain of Potassium voltage-gated channel subfamily KQT member 1 (Homo sapiens) (P51787 whole entry, looked up): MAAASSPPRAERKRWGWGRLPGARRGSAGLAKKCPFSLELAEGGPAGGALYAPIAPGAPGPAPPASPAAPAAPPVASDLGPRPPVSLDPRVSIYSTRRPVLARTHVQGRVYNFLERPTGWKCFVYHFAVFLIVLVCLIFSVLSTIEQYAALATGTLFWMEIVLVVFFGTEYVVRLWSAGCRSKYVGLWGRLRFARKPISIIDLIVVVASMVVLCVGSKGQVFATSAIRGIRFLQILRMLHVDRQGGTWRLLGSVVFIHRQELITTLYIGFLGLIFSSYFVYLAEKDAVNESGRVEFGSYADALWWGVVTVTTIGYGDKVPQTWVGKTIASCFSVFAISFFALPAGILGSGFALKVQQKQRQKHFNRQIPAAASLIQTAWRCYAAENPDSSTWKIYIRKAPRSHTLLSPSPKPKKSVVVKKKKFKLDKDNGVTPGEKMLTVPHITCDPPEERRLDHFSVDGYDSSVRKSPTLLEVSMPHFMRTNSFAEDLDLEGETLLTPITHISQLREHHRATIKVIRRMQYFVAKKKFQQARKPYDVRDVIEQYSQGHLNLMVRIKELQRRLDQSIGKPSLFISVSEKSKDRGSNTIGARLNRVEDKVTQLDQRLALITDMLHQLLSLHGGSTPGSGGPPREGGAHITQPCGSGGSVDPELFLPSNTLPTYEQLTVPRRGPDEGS
Regarding `Cc1cc(C)c(NC(=O)C2CC3CCC2C3)c(C)c1` (stereo not given), the result was inactive.

Turning to `Cc1ccc(C)c(NC(=O)C2CC3CCC2C3)c1` (stereo not given), the compound was classed as inactive. On to `Cc1cccc(C)c1NC(=O)C1CC2CCC1C2` (stereo not given), for which the call was inactive. The entry for `CCCCC(=O)Nc1c(C)cc(C)cc1Cl` is “inactive”. For `Cc1cc(C)c(NC(=O)CC(C)(C)C)c(Cl)c1`, the compound was called inactive.
